Test results as given in ChEMBL document CHEMBL1131169, “Efficacious, orally bioavailable thrombin inhibitors based on 3-aminopyridinone or 3-aminopyrazinone acetamide peptidomimetic templates” (J Med Chem, 1998).

Experiments:
[1] = molecular target: Prothrombin (Homo sapiens, UniProt P00734); experiment: Inhibitory activity against thrombin (IIa) was determined
[2] = molecular target: Serine protease 1 (Homo sapiens, UniProt P07477); experiment: Inhibitory activity against trypsin was determined
Chain of Serine protease 1 (P07477 whole entry): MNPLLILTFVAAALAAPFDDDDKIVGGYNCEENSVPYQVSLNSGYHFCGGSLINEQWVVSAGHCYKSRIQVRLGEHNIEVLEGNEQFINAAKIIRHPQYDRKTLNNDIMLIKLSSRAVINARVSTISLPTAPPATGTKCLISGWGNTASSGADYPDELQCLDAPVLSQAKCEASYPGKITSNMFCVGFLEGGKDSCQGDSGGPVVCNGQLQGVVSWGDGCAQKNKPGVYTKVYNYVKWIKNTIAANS

[3] = in vitro anticoagulant potency (2x APTT) against Human plasma.; format: functional
[4] = time required for maximum concentration in dogs at 1 mg/kg dose upon oral administration; format: ADME, organism-based, Canis lupus familiaris; parameters: dose 1 mg/kg, route oral; details: dog, in vivo
Method in brief: (§1)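 Dogs dosed orally at 1 mg/kg, n = 2 per compound. Plasma drug levels were followed over time to give Cmax (μM), tmax (min), elimination t1/2 (min) and AUC (μM·h).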

[5] = Half-life in dogs at 1 mg/kg dose upon oral administration; format: ADME, organism-based, Canis lupus familiaris; parameters: dose 1 mg/kg, route oral; details: dog, in vivo; method in brief: as §1
[6] = in vitro anticoagulant potency (2x APTT) against rat plasma.; format: functional
[7] = tested on: Rattus norvegicus; experiment: In vivo antithrombotic activity was measured after intravenous infusion (at 5 ug/kg/min) in rat FeCl3 arterial thrombosis model;1/6; format: functional
[8] = Area under curve(AUC) value of the compound; format: ADME
[9] = Final plasma concentration after intravenous infusion; format: ADME, cell-free; details: read-out: Final plasma concentration
[10] = Maximum plasma concentration in dogs at 1 mg/kg dose upon oral administration; format: ADME, organism-based, Canis lupus familiaris; parameters: dose 1 mg/kg, route oral; details: dog; method in brief: as §1
[11] = Final plasma concentration after intravenous infusion at 5 ug/kg/min dose; format: ADME, cell-free; details: 0.005 mg/kg, read-out: Final plasma concentration
[12] = tested on: Rattus norvegicus; experiment: In vivo antithrombotic activity was measured after intravenous infusion (at 10 ug/kg/min) in rat FeCl3 arterial thrombosis model; 0/9; format: functional
[13] = tested on: Rattus norvegicus; experiment: In vivo antithrombotic activity was measured after intravenous infusion (at 10 ug/kg/min) in rat FeCl3 arterial thrombosis model; 3/6; format: functional
[14] = tested on: Rattus norvegicus; experiment: In vivo antithrombotic activity was measured after intravenous infusion (at 10 ug/kg/min) in rat FeCl3 arterial thrombosis model; 0/6; format: functional
[15] = Area under curve(AUC) value of the compound in dogs at 1 mg/kg dose upon oral administration; format: ADME, organism-based, Canis lupus familiaris; parameters: dose 1 mg/kg, route oral; details: dog, in vivo; method in brief: as §1
[16] = Area under curve(AUC) value of the compound in dogs at 0.5 mg/kg dose upon oral administration; format: ADME, organism-based; parameters: dose 0.5 mg/kg, route oral; details: dog, in vivo
Method in brief: (§2)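 Oral dosing at 0.5 mg/kg in dogs (n = 4) with plasma levels followed over time. Reported as Cmax (μM), tmax (min), terminal t1/2 (min) and AUC (μM·h), each given as mean ± spread. The same dogs later received an iv crossover dose at 0.5 mg/kg to estimate oral bioavailability.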

[17] = tested on: Rattus norvegicus; experiment: In vivo antithrombotic activity was measured after intravenous infusion (at 5 ug/kg/min) in rat FeCl3 arterial thrombosis model; 4/6; format: functional
[18] = time required for maximum concentration in dogs at 0.5 mg/kg dose upon oral administration; format: ADME, organism-based, Canis lupus familiaris; parameters: dose 0.5 mg/kg, route oral; details: dog, in vivo; method in brief: as §2
[19] = Maximum plasma concentration in dogs at 0.5 mg/kg dose upon oral administration; format: ADME, organism-based, Canis lupus familiaris; parameters: dose 0.5 mg/kg, route oral; details: dog; method in brief: as §2
[20] = Half-life in dogs at 0.5 mg/kg dose upon oral administration; format: ADME, organism-based, Canis lupus familiaris; parameters: dose 0.5 mg/kg, route oral; details: dog, in vivo; method in brief: as §2

| Ki [1] | Ki [2] | concentration [9] | SMILES | 2x APTT [3] | also measured |
| --- | --- | --- | --- | --- | --- |
| 0.007 µM | 2.1 µM | – | Cc1nc(N)ccc1CNC(=O)Cn1c(C)c(Cl)nc(NCCc2ccccc2)c1=O | 5470 nM | – |
| 0.0005 µM | 3.2 µM | 586 nM | Cc1nc(N)ccc1CNC(=O)Cn1c(C)ccc(NS(=O)(=O)Cc2ccccc2)c1=O [L-374087] | 210 nM | Tmax [4]: 1.25 h; half-life [5]: 2.57 h; 2x APTT [6]: 250 nM; Occlusions [7]: 1; AUC [8]: 4.42 µM·h; Cmax [10]: 990 nM; concentration [11]: 221 nM; Occlusions [12]: 0 |
| 0.024 µM | 2.6 µM | – | Cc1nc(N)ccc1CNC(=O)Cn1c(C)cnc(NC(C)(C)Cc2ccccc2)c1=O | – | – |
| 0.0083 µM | 1.2 µM | – | Cc1cnc(NCCc2ccccc2)c(=O)n1CC(=O)NCc1ccc(N)nc1 | 2100 nM | – |
| 0.00035 µM | 1 µM | 224 nM | Cc1cc(N)nc(C)c1CNC(=O)Cn1c(C)cnc(NCCc2ccccc2)c1=O | 420 nM | Occlusions [13]: 3 |
| 0.022 µM | 4.8 µM | – | Cc1nc(N)ccc1CNC(=O)Cn1c(C)cnc(N[C@@H](C)Cc2ccccc2)c1=O | – | – |
| 0.00052 µM | 1.5 µM | 554 nM | Cc1nc(N)ccc1CNC(=O)Cn1c(C)cnc(N[C@H](C)Cc2ccccc2)c1=O | 350 nM | Tmax [4]: 0.417 h; half-life [5]: 2.13 h; Cmax [10]: 600 nM; Occlusions [14]: 0; AUC [15]: 1.85 µM·h |
| 0.0008 µM | 1.8 µM | 445 nM | Cc1nc(N)ccc1CNC(=O)Cn1c(C)cnc(NCCc2ccccc2)c1=O [L-375378] | 410 nM | AUC [16]: 11.2 µM·h; 2x APTT [6]: 380 nM; Occlusions [17]: 4; Tmax [18]: 0.875 h; concentration [11]: 238 nM; Occlusions [14]: 0; Cmax [19]: 1960 nM; half-life [20]: 3.85 h |
